Calls of active or inactive are those of the source. The calls are words filed in the database; no cut-off is given here.

For one assay, the system named is Pseudomonas aeruginosa. The experiment in a line: Antimicrobial activity against Pseudomonas aeruginosa at 1000 ppm. The assay is classed as functional, organism-based. The gist of the method:
(§1)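 Compound applied at 1000 ppm in DMSO to each bacterial, fungal or oomycete test organism; activity read as the diameter of the growth-inhibition zone in mm.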

A further assay deals with Globisporangium ultimum. The experiment in a line: Antimicrobial activity against Pythium ultimum at 1000 ppm. It counts as functional, organism-based. The gist of the method: as §1
The subject of another assay is Aspergillus niger. As to the kind of experiment: Antimicrobial activity against Aspergillus niger at 1000 ppm. It counts as functional, organism-based. The gist of the method: as §1
In assay [1] the test system is Bacillus subtilis. As to the kind of experiment: Antimicrobial activity against Bacillus subtilis at 1000 ppm. As to conditions: read-out: IZ. The assay is classed as functional. The gist of the method:
as §1

Assay [2] has as its system Fusarium oxysporum. The experiment in a line: Antimicrobial activity against Fusarium oxysporum at 1000 ppm. The assay is classed as functional. As to conditions: read-out: IZ. The gist of the method: as §1
Assay [3] concerns Saccharomyces cerevisiae. The experiment in a line: Antimicrobial activity against Saccharomyces cerevisiae at 1000 ppm. It counts as functional. As to conditions: read-out: IZ. The gist of the method:
as §1

Assay [4] relates to Bacillus subtilis. As to the kind of experiment: Antimicrobial activity against Bacillus subtilis at 100 ppm. The assay is classed as functional, organism-based.
Assay [5] relates to Fusarium oxysporum. As to the kind of experiment: Antimicrobial activity against Fusarium oxysporum at 100 ppm. It counts as functional, organism-based.
The subject of assay [6] is Saccharomyces cerevisiae. As to the kind of experiment: Antimicrobial activity against Saccharomyces cerevisiae at 100 ppm. The assay is classed as functional, organism-based.
The subject of assay [7] is Rhizoctonia solani. As to the kind of experiment: Antimicrobial activity against Rhizoctonia solani at 1000 ppm. As to conditions: read-out: IZ. The assay is classed as functional. The gist of the method: as §1
In assay [8] the test system is Rhizoctonia solani. As to the kind of experiment: Antimicrobial activity against Rhizoctonia solani at 100 ppm. It counts as functional. As to conditions: read-out: IZ.
Assay [9] has as its system Rhizoctonia solani. The experiment in a line: Antimicrobial activity against Rhizoctonia solani at 10 ppm. It counts as functional. As to conditions: read-out: IZ.
Assay [10] concerns Botrytis cinerea. The experiment in a line: Antimicrobial activity against Botrytis cinerea at 1000 ppm. It counts as functional. As to conditions: read-out: IZ. The gist of the method: as §1
In assay [11] the test system is Botrytis cinerea. As to the kind of experiment: Antimicrobial activity against Botrytis cinerea at 100 ppm. The assay is classed as functional. As to conditions: read-out: IZ.
Assay [12] deals with Botrytis cinerea. The experiment in a line: Antimicrobial activity against Botrytis cinerea at 10 ppm. The assay is classed as functional. As to conditions: read-out: IZ.

As for `CC(C)=CC[C@@]12CCN(C)[C@@H]1Nc1cc(Br)ccc12` (relative stereo) [FLUSTRAMINE E], the result in the assay with Pseudomonas aeruginosa, with Globisporangium ultimum, in the assay with Aspergillus niger, in the assay on Bacillus subtilis [4], in the assay with Fusarium oxysporum [5] and with Saccharomyces cerevisiae [6] was inactive. Moreover, the zone of inhibition at 1000 ppm in the assay on Bacillus subtilis [1] was 12 mm; in the assay with Fusarium oxysporum [2] it was 10 mm; in the assay on Saccharomyces cerevisiae [3] it was 14 mm; in the assay on Rhizoctonia solani [7] it was 10 mm; in the assay on Botrytis cinerea [10], 27 mm. For the same molecule, the zone of inhibition at 100 ppm in the assay with Rhizoctonia solani [8] came out at 9 mm; in the assay on Botrytis cinerea [11], 25 mm. The zone of inhibition at 10 ppm with Rhizoctonia solani [9] worked out at 9 mm; with Botrytis cinerea [12] it was 21 mm.

The values are drawn from ChEMBL document CHEMBL1148046, “Marine alkaloids, 15. Two alkaloids, flustramine E and debromoflustramine B, from the marine bryozoan Flustra foliacea” (1994).
